# Sampled rows, rich in hits. Any-hit rate of the full collection: about 5.7%.
# CSC inhib: cancer stem cell viability inhibitors, primary screen, luminescence; cancer stem cell-like cells viability; inhibition, % at 7.5 µM; AID 2717, 2010; 1.1% of 300,000 active; in the data active = inhibition above about 75%; tested in HMLE shEcad cells
# T cruzi inh: inhibitors of intracellular T. cruzi growth, primary screen, luminescence, NIH3T3 host cells; 1.4% of 300,000 active; inhibition, % (test concentration not listed); T. cruzi beta-gal in NIH3T3, 90 h;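 active = mean inhibition across valid replicates above about 55%, limit read from the data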;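 note: signal also drops with host cell toxicity which is not excluded here; 0% = plate median of DMSO wells and 100% = zero luminescence signal; higher percent means less beta-gal luminescence so fewer parasites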
#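 System: Mouse NIH/3T3 fibroblasts infected with β-gal-expressing T. cruzi Tulahuen C4 | Quantity: NIH/3T3 cells, 5,000 per well | Reagent: 5000 reporter trypomastigotes per well | Dosing: Compound pinned at 50 nL/well, DMSO | Schedule: 3 h host attachment, then at least 90 h co-culture | Detection: GalScreen luminescence, 60 min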
# Beta cell apopt: inhibitors of cytokine-induced beta cell apoptosis, primary screen, luminescence; INS-1E cytokine-induced death, ATP luminescence, 48 h; percent of positive-control rescue, neutral wells zero; protection from apoptosis, % (no concentration beside the values); 0.8% of 300,000 active; AID 435005, 2010;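 active = Every replicate reaches about 75%, or at least half do and their mean reaches it too, limit read from the data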;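 note: 0% = cytokine-treated negative control wells and 100% = positive control rescue; higher means more ATP so stronger rescue from cytokine killing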
# SKKanGAS inh: S. pyogenes SKKanGAS growth inhibitors in kanamycin, primary screen, streptokinase expression inhibitor project, SKKanGAS strain, BacTiter-Glo luminescence; inhibition, % at 7.5 µM; AID 1662, 2009; 1.3% of 300,000 active; 6 h;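 active = mean replicate score, as percent of positive control median, at least 50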;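 note: strain carries kanamycin resistance gene driven by streptokinase promoter and grows in 40 µg/ml kanamycin; loss of luminescence reflects streptokinase promoter inhibition or plain growth inhibition; 0% = median of DMSO wells and 100% = positive control at its reference dose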
# Calb FLC: C. albicans growth inhibition with fluconazole, primary screen, CaCi-2 strain, Alamar Blue fluorescence; 0.57% of 300,000 active; growth inhibition, % (no concentration beside the values); C. albicans CaCi-2 (fluconazole-resistant clinical isolate) + fluconazole, 48 h;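 active = growth inhibition above about 58% in most replicates, limit read from the data, passing the limit was not always enough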;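 note: all wells also contain fluconazole at 8 µg/ml as a sub-toxic cotreatment; 0% = median of DMSO wells and 100% = median of geldanamycin control wells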
# Mdm2-MdmX inh: inhibitors of human Mdm2-MdmX association, primary screen, cell-based, luminescence, split luciferase, SaOS-2, uHTS; Protein Mdm4 (Homo sapiens) + E3 ubiquitin-protein ligase Mdm2 (Homo sapiens), …; SaOS-2 split-luciferase Mdm2/MdmX complementation; inhibition, % at 8 µM; 3% of 330,000 active; AID 485346, 2010;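 active = inhibition of at least 50% at 8 µM in the primary screen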
# Target sequence (O15151 whole entry, looked up): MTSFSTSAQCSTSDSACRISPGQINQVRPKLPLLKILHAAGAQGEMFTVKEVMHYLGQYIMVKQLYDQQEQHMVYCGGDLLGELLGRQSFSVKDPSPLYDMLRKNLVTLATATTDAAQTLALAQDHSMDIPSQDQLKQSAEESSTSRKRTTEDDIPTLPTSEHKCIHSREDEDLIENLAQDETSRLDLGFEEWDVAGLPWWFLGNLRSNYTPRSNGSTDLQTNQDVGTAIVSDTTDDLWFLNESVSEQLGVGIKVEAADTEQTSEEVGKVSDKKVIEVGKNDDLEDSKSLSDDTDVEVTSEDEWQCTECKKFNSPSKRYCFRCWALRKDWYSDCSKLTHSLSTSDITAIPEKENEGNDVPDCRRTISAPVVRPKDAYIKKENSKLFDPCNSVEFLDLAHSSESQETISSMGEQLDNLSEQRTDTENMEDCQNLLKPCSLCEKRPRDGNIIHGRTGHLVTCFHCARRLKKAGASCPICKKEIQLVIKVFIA
# Target sequence (Q00987 whole entry, looked up): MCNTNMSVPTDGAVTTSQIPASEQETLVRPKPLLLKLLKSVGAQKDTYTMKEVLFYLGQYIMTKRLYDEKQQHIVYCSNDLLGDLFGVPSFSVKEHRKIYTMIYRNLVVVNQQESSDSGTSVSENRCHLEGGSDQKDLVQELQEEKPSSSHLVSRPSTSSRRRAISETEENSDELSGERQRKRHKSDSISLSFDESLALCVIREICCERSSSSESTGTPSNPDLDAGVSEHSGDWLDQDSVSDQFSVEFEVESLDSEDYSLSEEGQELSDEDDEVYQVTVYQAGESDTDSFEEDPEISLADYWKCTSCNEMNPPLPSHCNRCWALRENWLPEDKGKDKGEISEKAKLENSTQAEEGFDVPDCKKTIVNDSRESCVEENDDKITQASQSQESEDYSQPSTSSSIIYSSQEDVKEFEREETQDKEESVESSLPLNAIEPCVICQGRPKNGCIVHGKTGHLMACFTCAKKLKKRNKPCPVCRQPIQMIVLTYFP
# Mdm2-MdmX conf: Mdm2-MdmX complex disruptors, retested hits, confirmation, luminescence, single concentration | shares compounds with Mdm2-MdmX inh | Mdm2-MdmX binding, luminescent assay | inhibition, % at 8 µM | 55% of 10,000 active | AID 489028, 2010; in the data active = inhibition above about 40%
# FLuc counter: full-length luciferase signal inhibition, confirmation, counter-screen for Mdm2/MdmX interaction inhibitor project, cell-based, single concentration, SaOS-2 | shares compounds with Mdm2-MdmX inh | SaOS-2 full-length luciferase counterscreen, luminescence | inhibition, % at 8 µM | 77% of 6,200 active | AID 504607, 2011;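 active = mean inhibition at 8 µM reaching about 37%, which flags the compound as non-specific, limit read from the data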;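 note: p53-null SaOS-2 cells with luciferase driven by a doxycycline-inducible promoter; compound on cells about two nights before reading with doxycycline added after day one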
# An asterisk follows results filed as active; ? = inconclusive; nt = no result given; + = active, no number.
SMILES,CSC inhib,T cruzi inh,Beta cell apopt,SKKanGAS inh,Calb FLC,Mdm2-MdmX inh,Mdm2-MdmX conf,others
COc1ccccc1C1c2ccc3ccccc3c2Oc2ncn(CCN(C)C)c(=N)c21 (configuration not stated),85*,18,45,5,23,100*,85*,FLuc counter=38*
Cc1ccc(S(=O)(=O)N2CCN(C(=O)c3cc(-c4cccs4)nn3-c3ccccc3)CC2)cc1,3,-11,-7,-3,0,67*,41*,FLuc counter=88*
CCOC(=O)N1C(=O)[C@](CC)(c2ccccc2)N1C(=O)OCC,17,-11,-5,8,4,34,nt,
CCc1sc2nc(SCC(=O)Nc3cc(C)on3)n(-c3cccc(OC)c3)c(=O)c2c1C,14,-4,46,6,-7,92*,66*,FLuc counter=77*
CC1CCc2nc(NC(=O)c3ccc(S(=O)(=O)N4CCCc5ccccc54)cc3)sc2C1 (configuration not stated),5,61*,18,8,4,58*,12,
Cc1ccccc1C(=O)Nc1ccc2c(c1)CCCN2C(=O)c1cccs1,-9,3,14,-2,0,84*,68*,FLuc counter=40*
C/C(=N\N=C(N)N)c1ccc(Cl)c(Cl)c1,22,53,-2,0,16,56*,38,
COc1ccc(OC)c(-c2csc(NC(=O)Cn3[nH]c(=O)c4ccccc4c3=O)n2)c1,13,12,23,3,-6,67*,83*,FLuc counter=50*
COc1cccc(NC(=O)CN(C)C(=O)c2cc(-c3ccccc3)nc3ccccc23)c1,-20,1,0,-4,7,18,nt,
COCCn1c(C)cc(O)c(C(=O)Nc2cccc(Cl)c2)c1=O,-2,-2,-9,5,?,65*,52*,FLuc counter=42*
Nc1nc(N)c2cc(Sc3ccc4ccccc4c3)ccc2n1,119*,58*,109*,109*,100*,100*,62*,FLuc counter=38*
COc1cc(/C=C2\N=C(c3ccccc3)NNC2=O)cc(OC)c1OC,nt,-17,nt,8,-4,61*,54*,FLuc counter=64*
CC(=O)c1ccc(OC(=O)COc2ccccc2Cl)cc1,14,-3,-5,2,-2,22,nt,
CNS(=O)(=O)c1cnccc1N1CCN(c2cccc(Cl)c2)CC1,-9,15,-11,-2,-1,10,nt,
O=C(C#Cc1ccccc1)c1ccco1,59,-19,100*,-3,-2,98*,68*,FLuc counter=51*
O=C(Nc1cccc(S(=O)(=O)N2CCCCC2)c1)Nc1ccc(Cl)cc1Cl,65,45,29,39,10,88*,40,
Cc1ccc(NC(=O)c2cc3c(=O)oc4ccccc4c3s2)nc1,-2,-8,-2,-8,17,63*,-1,
COc1ccc(CCNC(=O)c2ccccc2C(=O)NCCc2ccc(OC)c(OC)c2)cc1OC,-6,-15,nt,-7,1,-23,nt,
Cc1csc(NC(=O)CSc2nnc(-c3ccncc3)o2)n1,2,-12,-2,2,10,13,nt,
COc1ccc2c(c1)C(=O)[C@H](O)[C@@H](c1ccc(OC)c(Br)c1)O2,108*,14,109*,15,8,71*,-6,
C/C(=N\Nc1ccc2nncn2n1)c1ccco1,-11,-5,-2,0,0,31,nt,
CC(C)Oc1ccc(S(=O)(=O)N2CCCCC2)cc1NC(=O)C1CCC1,-9,4,-3,-8,nt,16,nt,
CCCCNc1c2c3c(cccc3n(C)c1=O)C(=O)c1ccccc1-2,63,45,10,54*,-11,51*,33,
C=CCS(=O)(=O)N1CCCC(Cc2ccccc2C)(C(=O)OCC)C1 (configuration not stated),4,1,nt,0,20,0,nt,
CC(C)(C)OC(=O)COc1cc(F)ccc1[N+](=O)[O-],-13,nt,-7,nt,nt,-19,nt,
SMILES,CSC inhib,T cruzi inh,Beta cell apopt,SKKanGAS inh,Calb FLC,Mdm2-MdmX inh,Mdm2-MdmX conf,others
CCOc1cc(N2CCOCC2)c(OCC)cc1NC(=O)c1[nH]c(C)c(C(C)=O)c1C,nt,nt,2,nt,nt,56*,38,FLuc counter=86*
Cc1cccc(C(=O)O/N=C(\N)c2ccc(Br)cc2)c1,-13,2,-2,-4,29,51*,-8,
O=C(O)CCCCCn1c(SCC(=O)c2ccc(O)c(O)c2)nc2ccsc2c1=O,15,-16,-8,18,-9,4,nt,
CC(=O)Nc1ccc(S(=O)(=O)c2ccc(N)cc2)cc1,-15,-20,nt,-9,nt,16,nt,
Nc1nc(Nc2cccc(C(F)(F)F)c2)nc(C(F)(F)F)n1,3,1,2,7,2,16,nt,
Cc1c(C(=O)OCc2nc3ccsc3c(=O)[nH]2)oc2ccccc12,-8,nt,-6,nt,nt,-11,nt,
COc1ccc2c(c1)NC(c1cc(Cl)cc(Cl)c1O)c1cccn1-2 (configuration not stated),nt,nt,nt,nt,nt,81*,16,
CN(C)C=Nc1ccc2nc3c(cc2c1)[nH]c1ccccc13,15,15,25,5,13,-111,nt,
CC[C@]12c3[nH]c4cc(-c5ccco5)ccc4c3CCN1C(=O)[C@@H](CC(=O)NCc1ccc(OC)c(OC)c1)C[C@@H]2C(=O)N1CCN(C(=O)c2ccco2)CC1,nt,nt,nt,nt,nt,33,nt,
Cc1cc(NC(=O)CNCC(c2ccccc2)N(C)C)c([N+](=O)[O-])cc1C (configuration not stated),18,23,nt,-2,-13,27,nt,
Cc1cc(C)c2nc(C(F)(F)F)c(C#N)c(N)c2c1,-2,3,-8,-5,6,71*,86*,FLuc counter=55*
Cc1cc(-n2c(SCC(=O)NCc3cccs3)nc3n[nH]c(C)c3c2=N)ccc1Cl,-6,32,31,24,-10,66*,12,
CN1C(c2ccc(F)cc2)=CS/C1=C(/C#N)c1nnc(N2CCOCC2)n1-c1ccccc1,30,21,2,-6,1,-6,nt,
CCOC(=O)c1c(-c2ccccc2)csc1NC(=S)N(CC)CC,nt,23,nt,8,-14,nt,nt,
